Rows were chosen to be rich in hits. Some 0.73% of all compounds tested hit in one or more screens of this group.
cardiac RTF act – increases calcium sensitivity of human cardiac regulated thin filaments | IANBD-labeled TnC RTF fluorescence at EC20 calcium; 0% EC20 calcium, 100% full calcium | activation, % at 7.2 µM | hit rate 0.24% among 340,000;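 active = activation above the mean over all tested compounds plus 3 SD, cut at about 30% in these data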;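 also: rise in fluorescence read as greater calcium sensitivity of cardiac thin filaments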
Tn7 DDE FP – disrupts Tn7 cyclic peptide binding to fibrin D-Dimer-E complex. FP displacement of FITC-Tn7 peptide from fibrin DD(E); 0% = median of compound wells per plate. hit rate 0.13% among 370,000. P02675. inhibition, % at 8.3 µM;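 active = inhibition above the mean of compounds falling within the control limits plus 3 SD of them, cut at about 14% in these data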
Target sequence (P02675 whole entry, looked up): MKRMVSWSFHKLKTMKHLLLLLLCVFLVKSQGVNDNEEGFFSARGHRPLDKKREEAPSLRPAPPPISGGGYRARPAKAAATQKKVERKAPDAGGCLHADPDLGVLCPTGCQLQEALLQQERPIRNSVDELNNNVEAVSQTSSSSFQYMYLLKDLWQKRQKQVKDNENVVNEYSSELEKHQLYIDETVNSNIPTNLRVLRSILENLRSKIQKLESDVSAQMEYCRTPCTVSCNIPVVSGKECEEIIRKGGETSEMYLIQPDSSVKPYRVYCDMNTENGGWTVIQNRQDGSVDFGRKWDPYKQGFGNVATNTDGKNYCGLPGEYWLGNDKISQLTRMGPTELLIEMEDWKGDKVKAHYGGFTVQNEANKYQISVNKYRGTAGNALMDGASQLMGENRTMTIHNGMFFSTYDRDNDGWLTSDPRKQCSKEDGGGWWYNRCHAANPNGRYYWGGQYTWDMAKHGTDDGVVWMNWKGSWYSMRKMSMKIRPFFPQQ
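Assay system: Human fibrin DD(E) protein | Medium: Tris buffer with calcium and detergent, pH 7.8 | Reagent: 0.1 µM fluorescent Tn7 | Compound dosing: Single point at 8.3 µM | Times: 10 min preincubation, 3 h with tracer, room temperature | Detection: Fluorescence polarization of the labelled Tn7 tracer | Controls: Aha-Tn7 high control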
Keap1 Nrf2 FP – Keap1-Nrf2 (human) interaction inhibition; hit rate 0.15% among 340,000; Keap1 Kelch-Nrf2 peptide fluorescence polarization, 1536-well; Q14145; inhibition, % at 9.4 µM; in the data active = inhibition above about 12%;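 also: human Keap1 Kelch domain with fluorescein labeled Nrf2 9mer peptide probe; higher means more block of Keap1 binding to Nrf2 peptide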
C-LANA FP – blocks KSHV LANA C-terminal domain binding to DNA | MBP-C-LANA/FAM-LBS DNA binding, fluorescence polarization | inhibition, % at 9 µM | hit rate 0.078% among 340,000;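 active = highest replicate inhibition at or above 60% at 9 µM, even if other replicates fall short; inactive = all replicates below 60% inhibition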
Cardiac RTF inh – cardiac RTF calcium desensitization. P19429+P45379. IANBD-labeled cardiac RTF, Ca2+ fluorescence. inhibition, % at 7.15 µM. hit rate 0.12% among 340,000. AID 493244;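 active = inhibition above the mean inhibition of all tested compounds plus 3 SD, cut at about 17% in these data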;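 also: assay run at fixed EC70 calcium of 1.6 mM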
Tn6 DDE FP – DD(E)-Tn6 binding inhibition, primary FP screen. P02675. Fibrin DD(E) TRITC-Tn6 fluorescence polarization displacement. inhibition, % at 8.3 µM. hit rate 0.21% among 370,000. AID 720509;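 active = inhibition above a per-campaign cutoff: mean of compounds within control limits plus 3 SD, cut at about 15% in these data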
Each line names hits and unclear results; the compound was inactive in the other large screens.

CCCn1nc(-c2ccccc2)c2nc3ccccc3nc21	none (no result: cardiac RTF act, Keap1 Nrf2 FP, C-LANA FP, Cardiac RTF inh)
CCOC(=O)CC(=O)CSc1nc(-c2ccc3c(c2)OCO3)cc(C(F)(F)F)c1C#N	cardiac RTF act 39.9 (no result: Tn7 DDE FP, Tn6 DDE FP)
CN(C)c1ccc(-c2ccnc3c2CC(C)(C(=O)NCc2ccc(F)c(F)c2)O3)cc1 (centres undefined)	none (no result: cardiac RTF act, Keap1 Nrf2 FP, C-LANA FP, Cardiac RTF inh)
CC1C(=O)OC2C1CCC1(C)C3(C)C(=O)C=CC213 (centres undefined)	none (no result: cardiac RTF act, Keap1 Nrf2 FP, C-LANA FP, Cardiac RTF inh)
S=C1NCCOc2ccccc21	none (no result: cardiac RTF act, Keap1 Nrf2 FP, C-LANA FP, Cardiac RTF inh)
COc1cccc(CNC(=O)c2cc3c(c(-c4cccc(-c5cccc(C#N)c5)c4)n2)[C@H](CCO)N(S(=O)C(C)(C)C)C3)c1 (some centres undefined)	none (no result: cardiac RTF act, Keap1 Nrf2 FP, C-LANA FP, Cardiac RTF inh)
O=S1(=O)c2ccc(Br)cc2OC[C@H](c2ccccc2)N1Cc1ccccc1	none (no result: cardiac RTF act, Keap1 Nrf2 FP, C-LANA FP, Cardiac RTF inh)
CC(=O)C1(C(=O)NC2CCCC2)CC(c2ccccc2C(F)(F)F)=NO1 (centres undefined)	none (no result: cardiac RTF act, Keap1 Nrf2 FP, C-LANA FP, Cardiac RTF inh)
CCn1c(O)c(/C=N/NC(=O)c2ccncc2)c(=O)n(CC)c1=S	cardiac RTF act 97.4
O=C1CCc2cc(S(=O)(=O)N3CCN(c4ccccc4Cl)CC3)ccc2N1	none (no result: cardiac RTF act, Keap1 Nrf2 FP, C-LANA FP, Cardiac RTF inh)
O=C(NC1CC1)c1cccc2c1C(=O)c1ccc(N3CCC(Cc4ccccc4)CC3)cc1S2(=O)=O	cardiac RTF act 99.0
COCCCN1C(=O)C(CC(=O)NCc2ccco2)CC(C(=O)N(C(C)C)C(C)C)=C1C (centres undefined)	none (no result: cardiac RTF act, Keap1 Nrf2 FP, C-LANA FP, Cardiac RTF inh)
CC(=O)Nc1ccc(N=Cc2nc(-c3ccc(C)cc3)oc2O)cc1	cardiac RTF act 38.3
CCOc1ccccc1C1C(C#N)=C(N)SC(N)=C1C#N	cardiac RTF act 29.8
Cc1ccccc1Nc1c([N+](=O)[O-])cncc1[N+](=O)[O-]	none
N#C/C(=C\c1ccccc1)C(=O)NCCN1CCOCC1	none
Oc1[nH]c2ccc(Br)cc2c1N=Nc1ccc(F)cc1	cardiac RTF act 467.4
O=C(NCc1ccc(F)cc1)c1cccc2c1C(=O)c1ccc(N3CCC(Cc4ccccc4)CC3)cc1S2(=O)=O	cardiac RTF act 232.4
O=C(NCCCC1CCCC1)C1CCC(=O)N(Cc2cccc(F)c2)C1 (centres undefined)	none
N#C/C(=C\c1ccc(N2CCCCC2)o1)C(=O)Nc1cccc(Br)c1	cardiac RTF act 146.0
COC(=O)C1CCC(CNC(=O)C(Cc2ccc3c(c2)OCO3)NC(C)=O)CC1 (centres undefined)	none (no result: cardiac RTF act, Keap1 Nrf2 FP, C-LANA FP, Cardiac RTF inh)
COc1cc([C@@H]2[C@H]3CN(C)CC=C3C(C#N)=C(N)C2(C#N)C#N)cc2c1OCO2	none
O=C(Nc1ccccc1C(F)(F)F)O[C@@H]1CC[C@@]23CCCN2C(=O)CCC[C@H]3C1	none (no result: cardiac RTF act, Keap1 Nrf2 FP, C-LANA FP, Cardiac RTF inh)
N=c1c2c(ccn1Cc1ccccc1)Oc1ccc3ccccc3c1C2c1ccccc1 (centres undefined)	none (no result: cardiac RTF act, Keap1 Nrf2 FP, C-LANA FP, Cardiac RTF inh)
O=C(CN1CCCC1)N1c2ccccc2C=Cc2ccccc21	none
CCOC(=O)Cc1c(-c2cccc(Br)c2)nc2c3ccccc3ccn12	none (no result: cardiac RTF act, Keap1 Nrf2 FP, C-LANA FP, Cardiac RTF inh)
O=C1OC(c2ccccc2)(N(Nc2ccccc2)c2ccccc2)c2ccccc21 (centres undefined)	none (no result: cardiac RTF act, Keap1 Nrf2 FP, C-LANA FP, Cardiac RTF inh)
Oc1[nH]c2ccccc2c1N=Nc1ccc(F)cc1	cardiac RTF act 34.1
COC(=O)Cc1nnn2c1[C@@H](C)[C@@H](c1ccccc1Br)O[C@@H](C)C2	none (no result: cardiac RTF act, Keap1 Nrf2 FP, C-LANA FP, Cardiac RTF inh)
O=C(NCCCO)c1ccc2nc(-c3ccco3)c(-c3ccco3)nc2c1	C-LANA FP 68.2
N#CCC[C@H]1CC[C@]2(CCCN(Cc3ccc(Br)cc3)C2)O1	none (no result: cardiac RTF act, Keap1 Nrf2 FP, C-LANA FP, Cardiac RTF inh)
COCCN1C(=O)/C(=C/c2ccc(N3CCCC3)cc2)SC1=S	cardiac RTF act 80.4
COCCCNc1c2c3c(cccc3[nH]c1=O)C(=O)c1ccccc1-2	cardiac RTF act active, Keap1 Nrf2 FP 167.4, C-LANA FP 183.8, Tn6 DDE FP 85.8
O=C(CSc1nnc(-c2ccc(F)cc2)n1-c1ccccc1)NCCN1C(=O)CSC1=O	none
CN(C)c1ccc(/C=C(\C#N)C(=O)Nc2nc3c(s2)CCN(Cc2ccccc2)C3)cc1	cardiac RTF act 83.1
O=C1CCCC2=C1C(c1ccc(Br)cc1)c1c([nH]c(=S)[nH]c1=O)N2 (centres undefined)	none

Screening results (PubChem)
